S100A4 inh HTS – inhibitors of S100A4-myosin IIA peptide binding, primary screen, biochemical, fluorescence polarization, TAMRA-MyoIIA peptide | 360,000 compounds, 0.14% hits | inhibition, % at 10.7 µM | Protein S100-A4 (Homo sapiens), P26447;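 active means mean inhibition of at least 70% across replicates, with every replicate also reaching that level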
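Material: S100A4 monomer protein | Medium: HEPES pH 7.2 with CaCl2, KCl, NaCl, DTT, Triton | Reagent: Labelled myosin peptide probe, 5 nM | Doses: One dose per compound | Times: 5 min incubation before reading | Benchmarks: Neutral control DMSO, positive control TFP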
SR-BI HDL uptake – inhibitors of SR-BI mediated HDL lipid uptake, primary screen, ldlA[mSR-BI] cells, fluorescence, single point | ldlA[mSR-BI] CHO cells, DiI-HDL uptake fluorescence, 3 h | inhibition, % at 12.5 µM | 320,000 compounds, 0.96% hits | AID 488896, 2010;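 active means mean replicate inhibition of at least 70% and a set share of replicates each scoring 70 or more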;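 further: 0% = median of neutral control wells and 100% = median of positive control wells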
SR-BI DiI-HDL act – activators of SR-BI mediated DiI-HDL uptake, primary screen, ldlA[mSR-BI] CHO cells, DiI fluorescence | 3 h; 100 = double the neutral-control signal | activation, % at 12.5 µM | 320,000 compounds, 0.096% hits | AID 504775, 2011;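 active means mean replicate activation of at least 60% and every replicate at or above 60%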;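 further: 0% = median plate neutral-control signal and 100% = twice that signal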
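Assay system: CHO ldlA[mSR-BI] cells, LDL receptor-null, SR-BI overexpressing; medium: Ham's F12 with 0.5% BSA, HEPES 25 mM, pH 7.4; also added: DiI-HDL 10 µg/mL; timing: 3 h uptake period with compound, 37 °C; signal: DiI fluorescence, bottom read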
RAD54 branch – inhibitors of human RAD54 branch migration, primary screen, biochemical, fluorescence, single point; DNA repair and recombination protein RAD54-like (Homo sapiens), Q92698; RAD54 Holliday junction branch migration, FAM/BHQ fluorescence; inhibition, % at 10.4 µM; 360,000 compounds, 0.14% hits; AID 602329, 2012;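 active means mean normalized replicate activity at least 40 and at least half of replicates scoring 40 or more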;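 further: 0% = median of neutral control wells and 100% = median of positive control wells; inhibitors cause a drop in the FAM fluorescence signal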
Target sequence (Q92698 whole entry, looked up): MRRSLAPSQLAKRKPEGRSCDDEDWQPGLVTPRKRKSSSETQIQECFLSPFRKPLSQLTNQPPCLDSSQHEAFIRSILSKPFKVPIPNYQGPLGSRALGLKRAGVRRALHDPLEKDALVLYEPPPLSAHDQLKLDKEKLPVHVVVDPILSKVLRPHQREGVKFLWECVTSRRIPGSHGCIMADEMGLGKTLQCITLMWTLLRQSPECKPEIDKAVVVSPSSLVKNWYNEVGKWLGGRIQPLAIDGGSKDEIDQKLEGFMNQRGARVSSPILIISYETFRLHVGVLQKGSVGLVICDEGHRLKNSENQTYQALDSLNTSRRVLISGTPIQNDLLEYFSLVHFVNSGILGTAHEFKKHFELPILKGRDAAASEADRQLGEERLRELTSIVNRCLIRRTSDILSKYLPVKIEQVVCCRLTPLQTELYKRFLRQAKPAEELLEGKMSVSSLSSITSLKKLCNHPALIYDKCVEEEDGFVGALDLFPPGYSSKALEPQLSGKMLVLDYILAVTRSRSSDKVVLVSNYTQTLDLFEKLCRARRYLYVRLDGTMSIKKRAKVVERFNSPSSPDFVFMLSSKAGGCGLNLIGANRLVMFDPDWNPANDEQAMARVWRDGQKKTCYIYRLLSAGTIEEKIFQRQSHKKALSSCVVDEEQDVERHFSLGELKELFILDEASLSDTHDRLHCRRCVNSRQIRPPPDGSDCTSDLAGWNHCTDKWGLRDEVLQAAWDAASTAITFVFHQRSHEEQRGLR
dFosB act-1 – activators of delta FosB homodimer, primary screen, biochemical, fluorescence polarization, TAMRA-CDK5 oligo, single point; Protein FosB (Mus musculus), P13346; purified delta FosB; percent of positive-control signal above neutral wells; activation, % at 25 µM; 340,000 compounds, 0.99% hits;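 active means mean activation above about 17%, with every replicate also reaching it, limit read from the data, passing the limit was not always enough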
PvdQ inh – P. aeruginosa PvdQ acylase inhibitors, primary screen, biochemical, fluorescence, plate reader and imaging, single point | purified PvdQ acylase | inhibition, % at 10 µM | 340,000 compounds, 0.063% hits | AID 488965, 2010; in the data active means inhibition above about 30%, passing the limit was not always enough;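 further: 0% = vehicle neutral wells and 100% = reference inhibitor wells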
dFosB act-2 – activators of mouse delta FosB DNA binding, confirmation, biochemical, fluorescence polarization, TAMRA-CDK5 oligo, cherry-picked samples | purified delta FosB; normalised: neutral wells 0, positive control 100 | shares compounds with dFosB act-1 | activation, % at 24.9 µM | 2,400 tested, under 10 active;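 active means highest replicate activation at or above 34% and every replicate reaching that threshold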;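 further: higher polarization means more probe DNA bound by delta FosB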
* = called active by the depositor; ? = inconclusive; · = not tested or not shown. A selection: hits, their analogues and other compounds. The true share with any hit is near 1.6%.

SMILES | S100A4 inh HTS | SR-BI HDL uptake | SR-BI DiI-HDL act | RAD54 branch | dFosB act-1 | PvdQ inh | dFosB act-2
CCCCn1c(N)c(N(CC(C)C)C(=O)C2CCN(S(=O)(=O)c3ccccc3)CC2)c(=O)[nH]c1=O | -12 | 8 | -8 | · | 55* | -12 | 4
CC(=O)Nc1nnc(SCC(=O)NCc2ccc3c(c2)OCO3)s1 | -1 | 6 | -6 | 4 | 10 | 5 | ·
O=C(COc1ccccc1Cl)Nc1cc(Cl)ccc1O | -7 | -3 | 3 | · | 22* | -6 | -1
COc1ccc(Nc2nc(-c3ccccc3O)nc3ccccc23)cc1 | -2 | 52 | -52 | 1 | -4 | -3 | ·
C[C@H]1CCCCO[C@H](CN(C)S(=O)(=O)c2ccc(F)cc2)[C@@H](C)CN([C@@H](C)CO)C(=O)c2cc(NS(=O)(=O)c3ccc(Cl)cc3)ccc2O1 | -13 | · | · | 3 | · | · | ·
O=C(COC(=O)/C=C/c1cccc(Cl)c1)Nc1ccc2[nH]c(=O)[nH]c2c1 | 25 | 16 | -16 | · | 27* | -3 | 0
Cc1ccc(S(=O)(=O)N(C)C[C@@H]2Oc3ccc(NS(=O)(=O)c4c(C)noc4C)cc3CC(=O)N([C@@H](C)CO)C[C@@H]2C)cc1 | -7 | · | · | -4 | · | · | ·
COc1cccc(C(=O)Nc2nnc(SCC(=O)NC3CC3)s2)c1 | -8 | -6 | 6 | 7 | 53* | -11 | -2
CO[C@H]1CN(C)C(=O)c2cc(NC(=O)C3CC3)ccc2OC[C@@H](C)N(CCc2ccccc2)C[C@@H]1C | · | · | · | 5 | · | · | ·
CCCc1nc2ccc(NC(=O)NCCC(=O)OCC)cc2c(=O)n1Cc1cccc(Cl)c1 | · | 68 | -68 | -9 | 1 | -1 | ·
COc1cc(COCC(O)CN2CCN(CCN3C(=O)c4cccc5cccc(c45)C3=O)CC2)cc(OC)c1OC (stereo unspecified) | 4 | 48 | -48 | · | 37* | -6 | 1
Cc1cccc(-n2c(Cc3cc(=O)[nH]c(=O)[nH]3)nnc2SCC(=O)N2CCc3ccccc32)c1 | 0 | -11 | 11 | -9 | 38* | 11 | -2
CN(C)CCCNC(=O)C[C@@H]1C=C[C@@H](NC(=O)c2ccccc2F)[C@H](CO)O1 | 16 | · | · | 3 | · | · | ·
O=C(COC(=O)c1ccc(Br)cc1)NCc1ccc(F)cc1 | 0 | -6 | 6 | -2 | 20* | -2 | 2
O=C(NNC(=O)c1sc2cccc(Cl)c2c1Cl)Nc1ccccc1 | · | -28 | 28 | 2 | 76* | -2 | 0
CCCNC(=O)N1CC2(C1)CN(C(=O)CC1CC1)[C@H](CO)c1c2c2ccc(OC)cc2n1C | 0 | · | · | · | · | · | ·
O=C(O)COn1c(-c2ccccc2)nc2ccc(Cl)cc21 | -1 | -4 | 4 | · | 0 | 3 | ·
O=C(Nc1nnc(-c2cccs2)s1)c1cccc(F)c1 | -1 | 1 | -1 | -3 | 36* | -4 | -5
COc1cccc(C(=O)Nc2nnc(-c3ccccc3)s2)c1 | 0 | -4 | 4 | 5 | -6 | 11 | ·
Cc1nn(Cc2c(Cl)cccc2Cl)c(Cl)c1/C=N/NC(=O)c1cccnc1 | -5 | 61 | -61 | · | 56* | -2 | 4
COc1ccc(C(=O)COC(=O)c2cc([N+](=O)[O-])ccc2N2CCOCC2)c(OC)c1 | -7 | ? | -70 | -9 | -1 | 5 | ·
Nc1nonc1-n1nnc(C(=O)N/N=C/c2ccccc2Cl)c1COc1ccc(F)cc1 | 10 | 29 | -29 | · | 27* | -4 | 2
COc1ccc(/C=C/C(=O)NC(=S)Nc2ccc(S(N)(=O)=O)cc2)cc1OC | -1 | 20 | -20 | -7 | 47* | 6 | 2
Cc1cc(C)c(NC(=O)CSCc2nc3sc(C)c(C)c3c(=O)[nH]2)c(Cl)c1 | 12 | -26 | 26 | -5 | 32* | -5 | 1
O=C(Nc1ccc(OC(=O)c2ccccc2)c(-c2nc3ccccc3s2)c1)c1ccccc1 | · | 32 | -32 | 2 | 18* | -9 | 6
SMILES | S100A4 inh HTS | SR-BI HDL uptake | SR-BI DiI-HDL act | RAD54 branch | dFosB act-1 | PvdQ inh | dFosB act-2
Cc1noc(C)c1NC(=O)N(C)C[C@H]1OCCCC[C@H](C)Oc2ccc(NS(C)(=O)=O)cc2C(=O)N([C@@H](C)CO)C[C@H]1C | · | · | · | 6 | · | · | ·
CCOC(=O)c1c(C)n(CC(O)CN(C)C)c2cc(Br)c(OC)cc12 (stereo unspecified) | -10 | 1 | -1 | · | 31* | -3 | 2
CCOC(=O)c1c(C)[nH]c(C)c1C(=O)CSc1nc2ccccc2c(=O)n1-c1ccc(Cl)cc1 | 4 | 2 | -2 | · | 0 | -15 | ·
COc1ccc(NC(=O)C2CCCN(S(=O)(=O)c3ccc4[nH]c(=O)ccc4c3)C2)cc1 (stereo unspecified) | -1 | 3 | -3 | -14 | 17* | -7 | 2
O=C(COC(=O)c1ccccc1NC(=O)c1ccco1)NCc1ccc2c(c1)OCO2 | · | -14 | 14 | -5 | 30* | -2 | 2
O=C(C[C@@H]1C[C@@H]2c3cc(NC(=O)c4cccnc4)ccc3O[C@@H]2[C@H](CO)O1)NCCN1CCCCC1 | 30 | · | · | 3 | · | · | ·
O=C(Nc1ccc(-c2nc3ccccc3[nH]2)cc1)c1cccc(N2C(=O)CCC2=O)c1 | · | 9 | -9 | · | 36* | -5 | 2
COc1cccc(-c2ccc(-c3noc(-c4ccccc4F)n3)c(OC)n2)c1 | · | -4 | 4 | 12 | -9 | -7 | ·
CS(=O)(=O)N1[C@H](C(=O)NCC2CC2)[C@@H](CO)[C@@H]2Cn3c(ccc(-c4ccccc4F)c3=O)[C@@H]21 | 7 | · | · | · | · | · | ·
N#C/C(=C(/O)c1ccc([N+](=O)[O-])cc1)c1nc2ccccc2[nH]1 | -1 | · | · | 14 | · | · | ·
NS(=O)(=O)c1cccc(NC(=O)c2cc(=O)c3ccccc3o2)c1 | -3 | -12 | 12 | 4 | 19* | -20 | -2
C[C@H](CO)N1C[C@H](C)[C@H](CN(C)C(=O)c2ccncc2)OCCCC[C@H](C)Oc2ccc(NC(=O)CCCCCC(=O)Nc3ccccc3N)cc2C1=O | 2 | · | · | -2 | · | · | ·
Clc1cc2nc(-c3cccnc3Cl)[nH]c2cc1Cl | 1 | 14 | -14 | -3 | 35* | -17 | 6
C/C(=N\NC(=S)NC1CCCCC1)c1ccc(C#N)cc1 | -8 | 20 | -20 | -6 | 36* | -9 | 6

Compound activity: PubChem, Broad Institute
